Results as given in ChEMBL document CHEMBL2331363, “Synthesis of a 2,4,6-trisubstituted 5-cyano-pyrimidine library and evaluation of its immunosuppressive activity in a Mixed Lymphocyte Reaction assay” (Bioorg Med Chem, 2013).

Columns and labels:
[1] = target: T1, Inhibitor of nuclear factor kappa-B kinase subunit beta (Homo sapiens) (UniProt O14920); assay: Binding affinity to IKKbeta (unknown origin) at 10 uM relative to control
T1 sequence (whole entry): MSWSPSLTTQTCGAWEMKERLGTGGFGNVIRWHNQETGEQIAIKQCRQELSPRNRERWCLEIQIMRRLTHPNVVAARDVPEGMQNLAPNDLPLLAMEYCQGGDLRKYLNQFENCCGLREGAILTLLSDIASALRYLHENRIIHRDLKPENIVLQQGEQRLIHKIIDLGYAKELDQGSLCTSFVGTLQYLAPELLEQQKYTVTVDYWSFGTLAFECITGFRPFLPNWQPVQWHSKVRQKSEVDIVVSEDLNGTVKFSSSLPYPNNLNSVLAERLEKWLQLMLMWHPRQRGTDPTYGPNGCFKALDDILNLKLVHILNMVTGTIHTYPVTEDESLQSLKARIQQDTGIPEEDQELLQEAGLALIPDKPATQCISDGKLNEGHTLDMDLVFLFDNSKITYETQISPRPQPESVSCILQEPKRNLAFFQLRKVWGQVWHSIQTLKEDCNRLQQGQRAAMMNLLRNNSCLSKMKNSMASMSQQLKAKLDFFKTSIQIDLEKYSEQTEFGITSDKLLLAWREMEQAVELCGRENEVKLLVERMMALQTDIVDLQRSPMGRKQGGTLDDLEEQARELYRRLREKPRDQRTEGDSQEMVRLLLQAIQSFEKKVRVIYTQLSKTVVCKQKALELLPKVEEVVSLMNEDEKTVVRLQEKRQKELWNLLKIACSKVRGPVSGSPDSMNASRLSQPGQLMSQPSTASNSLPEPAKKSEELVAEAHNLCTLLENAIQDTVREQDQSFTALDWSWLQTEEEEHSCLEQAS

[2] = target: T2, Receptor-interacting serine/threonine-protein kinase 4 (Homo sapiens) (UniProt P57078); assay: Binding affinity to RIPK4 (unknown origin) at 10 uM relative to control
T2 sequence (whole entry): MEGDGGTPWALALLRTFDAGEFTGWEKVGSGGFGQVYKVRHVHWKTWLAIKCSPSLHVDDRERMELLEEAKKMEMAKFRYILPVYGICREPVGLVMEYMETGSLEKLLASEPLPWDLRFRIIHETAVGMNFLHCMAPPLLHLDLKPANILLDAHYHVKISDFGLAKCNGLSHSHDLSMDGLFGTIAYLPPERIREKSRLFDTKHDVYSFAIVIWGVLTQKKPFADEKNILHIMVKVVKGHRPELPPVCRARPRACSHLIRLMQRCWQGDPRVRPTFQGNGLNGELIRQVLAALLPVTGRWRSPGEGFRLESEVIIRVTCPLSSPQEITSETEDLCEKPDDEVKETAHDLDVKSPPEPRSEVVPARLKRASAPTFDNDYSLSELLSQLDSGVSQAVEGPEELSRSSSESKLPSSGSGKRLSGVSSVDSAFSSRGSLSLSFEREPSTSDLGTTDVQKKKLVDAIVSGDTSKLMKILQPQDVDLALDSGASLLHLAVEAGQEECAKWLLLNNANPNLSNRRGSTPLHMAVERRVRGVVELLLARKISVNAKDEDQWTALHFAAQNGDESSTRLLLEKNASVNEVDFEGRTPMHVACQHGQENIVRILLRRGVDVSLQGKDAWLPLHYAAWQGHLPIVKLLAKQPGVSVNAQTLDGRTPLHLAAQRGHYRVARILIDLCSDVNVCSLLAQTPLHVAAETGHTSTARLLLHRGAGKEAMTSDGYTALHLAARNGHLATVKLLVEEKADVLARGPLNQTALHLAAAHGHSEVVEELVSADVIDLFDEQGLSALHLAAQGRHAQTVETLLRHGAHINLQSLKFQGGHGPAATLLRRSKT

[3] = target: Serine/threonine-protein kinase B-raf (Homo sapiens) (UniProt P15056); assay: Binding affinity to BRAF (unknown origin) at 10 uM relative to control
Sequence of Serine/threonine-protein kinase B-raf (Homo sapiens) (P15056 whole entry): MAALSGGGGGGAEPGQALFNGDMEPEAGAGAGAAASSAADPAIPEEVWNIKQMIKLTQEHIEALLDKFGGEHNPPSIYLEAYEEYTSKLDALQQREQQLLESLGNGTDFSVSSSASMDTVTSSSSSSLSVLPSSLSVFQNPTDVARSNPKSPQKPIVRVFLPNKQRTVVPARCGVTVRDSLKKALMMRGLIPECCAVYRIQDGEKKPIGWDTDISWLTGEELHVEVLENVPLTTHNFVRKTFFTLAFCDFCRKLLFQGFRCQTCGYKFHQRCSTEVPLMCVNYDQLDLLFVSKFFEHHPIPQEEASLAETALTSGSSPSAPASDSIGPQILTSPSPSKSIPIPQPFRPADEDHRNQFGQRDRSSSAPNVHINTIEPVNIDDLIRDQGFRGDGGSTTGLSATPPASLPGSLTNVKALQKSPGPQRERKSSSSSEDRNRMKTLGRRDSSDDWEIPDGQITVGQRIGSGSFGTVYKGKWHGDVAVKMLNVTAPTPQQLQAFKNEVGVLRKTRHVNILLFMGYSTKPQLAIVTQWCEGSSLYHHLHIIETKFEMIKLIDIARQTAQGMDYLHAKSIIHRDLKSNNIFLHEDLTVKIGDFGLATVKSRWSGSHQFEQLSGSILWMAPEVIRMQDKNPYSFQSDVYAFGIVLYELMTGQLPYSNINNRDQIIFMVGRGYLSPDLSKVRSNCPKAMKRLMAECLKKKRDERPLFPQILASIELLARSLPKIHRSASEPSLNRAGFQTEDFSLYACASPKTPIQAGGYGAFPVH

[4] = target: Ribosomal protein S6 kinase alpha-6 (Homo sapiens) (UniProt Q9UK32); assay: Binding affinity to RSK4 (unknown origin) at 10 uM relative to control
Sequence of Ribosomal protein S6 kinase alpha-6 (Homo sapiens) (Q9UK32 whole entry): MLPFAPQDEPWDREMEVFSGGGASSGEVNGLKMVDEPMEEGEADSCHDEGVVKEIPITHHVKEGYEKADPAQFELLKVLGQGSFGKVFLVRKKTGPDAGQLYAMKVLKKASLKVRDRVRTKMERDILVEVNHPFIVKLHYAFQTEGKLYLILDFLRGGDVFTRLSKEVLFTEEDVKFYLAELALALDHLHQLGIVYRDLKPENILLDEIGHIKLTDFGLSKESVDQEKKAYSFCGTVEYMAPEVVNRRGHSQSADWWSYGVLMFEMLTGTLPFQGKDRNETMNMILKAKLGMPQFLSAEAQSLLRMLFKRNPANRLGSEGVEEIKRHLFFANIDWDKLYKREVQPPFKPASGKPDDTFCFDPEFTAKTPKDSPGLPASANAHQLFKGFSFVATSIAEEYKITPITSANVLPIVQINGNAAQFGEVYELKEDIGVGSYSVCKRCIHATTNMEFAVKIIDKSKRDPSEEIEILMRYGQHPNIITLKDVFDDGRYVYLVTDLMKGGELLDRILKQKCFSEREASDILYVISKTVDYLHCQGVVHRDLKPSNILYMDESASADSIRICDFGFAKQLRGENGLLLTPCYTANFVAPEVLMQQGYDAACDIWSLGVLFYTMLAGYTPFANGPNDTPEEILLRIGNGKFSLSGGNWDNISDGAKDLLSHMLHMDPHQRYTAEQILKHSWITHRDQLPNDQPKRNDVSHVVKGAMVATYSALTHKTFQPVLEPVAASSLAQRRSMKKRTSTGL

[5] = Immunosuppressive activity in human RPMI1788 cells cocultured with human PBMC assessed as inhibition of [3H]thymidine incorporation at 10 uM incubated for 6 days prior to [3H]thymidine addition measured after 18 hrs by liquid scintillation counting; assay type: functional; details: RPMI-1788
Procedure, shortened: (§1)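 Effector PBMCs from heparinized healthy-donor blood were isolated over Lymphoprep and held at 1.2 × 10⁶ cells/mL in RPMI-1640 with 10% heat-inactivated FCS. Mitomycin-treated stimulator cells were at 0.45 × 10⁶ cells/mL. Cells were mixed with diluted compound and cultured at 37 °C, 5% CO₂. (methyl-³H)thymidine was added for the final 18 h, and filter-harvested cpm were counted by scintillation. Compounds were screened at one concentration, then dose-response IC₅₀ was determined. Values are means of two independent experiments.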

[6] = Immunosuppressive activity in human RPMI1788 cells cocultured with human PBMC assessed as inhibition of [3H]thymidine incorporation incubated for 6 days prior to [3H]thymidine addition measured after 18 hrs by liquid scintillation counting; assay type: functional, cell-based; details: RPMI-1788; procedure, shortened: as §1
[7] = target: Serine/threonine-protein kinase mTOR (Homo sapiens) (UniProt P42345); assay: Inhibition of mTOR (unknown origin) at 10 uM
[8] = Growth inhibition of human Jurkat T cells at 10 uM after 48 hrs by WST1 assay; assay type: cell-based
Procedure, shortened: (§2)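 Jurkat T cells were seeded at 5.10⁴ cells per well and exposed to serial compound dilutions for 48 h at 37 °C and 5% CO₂. Part of the medium was removed, WST-1 tetrazolium salt was added, and cells were incubated further. Absorbance was read at 450 nm. Results are % cytotoxicity at each concentration, with CC₅₀ calculated.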

[9] = Cytotoxicity against human Jurkat T cells after 48 hrs by WST1 assay; assay type: cell-based; procedure, shortened: as §2
[10] = target: T3, Inhibitor of nuclear factor kappa-B kinase subunit alpha (Homo sapiens) (UniProt O15111); assay: Binding affinity to IKKalpha (unknown origin) at 10 uM relative to control
T3 sequence (whole entry): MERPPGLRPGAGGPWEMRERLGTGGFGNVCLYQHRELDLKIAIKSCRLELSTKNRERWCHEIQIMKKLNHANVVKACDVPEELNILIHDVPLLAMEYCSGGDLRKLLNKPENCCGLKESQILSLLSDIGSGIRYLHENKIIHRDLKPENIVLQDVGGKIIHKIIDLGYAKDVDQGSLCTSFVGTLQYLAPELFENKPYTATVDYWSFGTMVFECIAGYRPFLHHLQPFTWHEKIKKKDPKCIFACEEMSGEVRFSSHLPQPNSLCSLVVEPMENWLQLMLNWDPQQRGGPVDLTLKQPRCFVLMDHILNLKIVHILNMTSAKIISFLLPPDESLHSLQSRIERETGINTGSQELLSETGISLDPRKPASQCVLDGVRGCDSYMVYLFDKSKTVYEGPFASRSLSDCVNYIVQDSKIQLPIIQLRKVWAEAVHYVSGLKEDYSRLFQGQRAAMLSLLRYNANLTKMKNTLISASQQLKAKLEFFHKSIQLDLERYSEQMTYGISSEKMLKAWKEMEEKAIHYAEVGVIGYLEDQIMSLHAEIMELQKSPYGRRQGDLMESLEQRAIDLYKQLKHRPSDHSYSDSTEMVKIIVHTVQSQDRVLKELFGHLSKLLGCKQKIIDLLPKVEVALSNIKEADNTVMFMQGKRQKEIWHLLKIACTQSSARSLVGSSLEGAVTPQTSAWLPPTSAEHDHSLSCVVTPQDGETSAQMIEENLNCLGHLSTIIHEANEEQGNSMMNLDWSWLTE

[11] = target: Tyrosine-protein kinase JAK1 (Homo sapiens) (UniProt P23458); assay: Binding affinity to JAK1 (unknown origin) at 10 uM relative to control
Sequence of Tyrosine-protein kinase JAK1 (Homo sapiens) (P23458 whole entry): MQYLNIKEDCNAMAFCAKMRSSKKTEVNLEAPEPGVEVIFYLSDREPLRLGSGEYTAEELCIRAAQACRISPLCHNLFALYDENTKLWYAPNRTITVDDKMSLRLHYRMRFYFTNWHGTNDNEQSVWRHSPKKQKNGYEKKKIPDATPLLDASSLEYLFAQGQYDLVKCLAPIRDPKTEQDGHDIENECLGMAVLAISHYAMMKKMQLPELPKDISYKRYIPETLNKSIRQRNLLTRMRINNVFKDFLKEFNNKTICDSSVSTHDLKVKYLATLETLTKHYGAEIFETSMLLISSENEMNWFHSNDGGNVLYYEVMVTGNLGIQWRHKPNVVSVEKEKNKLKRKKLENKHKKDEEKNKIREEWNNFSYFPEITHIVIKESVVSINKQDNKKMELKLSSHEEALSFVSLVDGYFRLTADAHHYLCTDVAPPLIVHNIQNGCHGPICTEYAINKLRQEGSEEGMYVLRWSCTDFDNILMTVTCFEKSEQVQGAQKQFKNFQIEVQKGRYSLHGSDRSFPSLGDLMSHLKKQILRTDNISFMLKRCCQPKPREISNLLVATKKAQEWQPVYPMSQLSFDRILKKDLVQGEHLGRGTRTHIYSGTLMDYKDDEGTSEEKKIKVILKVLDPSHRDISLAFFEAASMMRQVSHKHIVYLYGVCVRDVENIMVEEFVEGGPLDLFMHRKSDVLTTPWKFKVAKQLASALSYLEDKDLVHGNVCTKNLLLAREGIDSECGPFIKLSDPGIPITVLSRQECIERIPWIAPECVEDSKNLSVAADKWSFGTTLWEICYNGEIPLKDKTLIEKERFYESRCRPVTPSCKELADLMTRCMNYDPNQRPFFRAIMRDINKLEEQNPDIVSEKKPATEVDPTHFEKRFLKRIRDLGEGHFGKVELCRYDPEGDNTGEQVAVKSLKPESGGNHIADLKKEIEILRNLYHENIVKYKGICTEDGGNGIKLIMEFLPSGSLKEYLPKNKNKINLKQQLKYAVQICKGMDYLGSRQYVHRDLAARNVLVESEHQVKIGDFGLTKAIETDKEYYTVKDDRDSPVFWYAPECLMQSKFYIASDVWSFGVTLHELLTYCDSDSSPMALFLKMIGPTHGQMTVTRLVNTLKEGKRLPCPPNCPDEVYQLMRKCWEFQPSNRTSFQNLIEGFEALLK

[12] = target: Serine/threonine-protein kinase 10 (Homo sapiens) (UniProt O94804); assay: Binding affinity to LOK (unknown origin) at 10 uM relative to control
Sequence of Serine/threonine-protein kinase 10 (Homo sapiens) (O94804 whole entry, looked up): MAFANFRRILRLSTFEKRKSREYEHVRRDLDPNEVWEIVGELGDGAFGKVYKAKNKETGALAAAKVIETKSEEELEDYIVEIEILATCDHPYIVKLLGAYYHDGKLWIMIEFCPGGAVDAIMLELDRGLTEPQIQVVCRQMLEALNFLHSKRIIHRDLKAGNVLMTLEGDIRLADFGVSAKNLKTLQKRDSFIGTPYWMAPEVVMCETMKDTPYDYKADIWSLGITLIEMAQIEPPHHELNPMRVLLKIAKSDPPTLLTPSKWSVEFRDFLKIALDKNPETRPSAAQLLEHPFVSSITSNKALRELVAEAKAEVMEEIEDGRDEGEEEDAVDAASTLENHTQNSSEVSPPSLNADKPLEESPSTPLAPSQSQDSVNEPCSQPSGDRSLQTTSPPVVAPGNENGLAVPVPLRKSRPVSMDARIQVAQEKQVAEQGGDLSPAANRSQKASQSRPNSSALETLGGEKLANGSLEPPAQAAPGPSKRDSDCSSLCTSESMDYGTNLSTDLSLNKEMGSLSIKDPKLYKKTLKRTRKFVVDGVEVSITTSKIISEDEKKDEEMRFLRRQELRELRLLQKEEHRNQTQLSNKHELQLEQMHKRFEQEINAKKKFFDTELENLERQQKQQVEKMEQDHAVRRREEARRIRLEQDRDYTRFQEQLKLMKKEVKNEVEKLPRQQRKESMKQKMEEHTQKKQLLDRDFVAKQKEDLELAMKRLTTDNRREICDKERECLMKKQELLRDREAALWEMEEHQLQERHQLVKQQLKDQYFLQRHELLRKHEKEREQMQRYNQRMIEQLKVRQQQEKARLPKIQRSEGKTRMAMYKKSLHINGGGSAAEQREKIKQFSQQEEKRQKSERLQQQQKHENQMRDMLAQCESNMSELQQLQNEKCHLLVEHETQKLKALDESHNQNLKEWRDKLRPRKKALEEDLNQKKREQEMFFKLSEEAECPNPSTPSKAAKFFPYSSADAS

[13] = system: Serine/threonine-protein kinase B-raf (Homo sapiens), P15056 [V600E]; assay: Binding affinity to BRAF V600E mutant (unknown origin) at 10 uM relative to control
Sequence of Serine/threonine-protein kinase B-raf (Homo sapiens), P15056 [V600E] (P15056 whole entry V600E): as the sequence (P15056 whole entry) above, with V600E counted along it

Activity [1]: 48% | Activity [2]: 43% | Activity [3]: 34% | Activity [4]: 35% | IC50 [6]: 1.6 µM | inhibition [7]: 10% | Activity [10]: 44% | Activity [11]: 39% | Activity [12]: 45% | Activity [13]: 28%
Structure (SMILES): COc1ccc(-c2nc(SCc3ccccc3)nc(N3CCOCC3)c2C#N)cc1
inhibition at 10 µM [5]: 90% | inhibition at 48 h, 10 µM [8]: 10% | CC50 at 48 h [9]: > 10 µM
